Test results reported in ChEMBL document CHEMBL1133624, “Benzothiadiazine dioxide dibenzyl derivatives as potent human cytomegalovirus inhibitors: synthesis and comparative molecular field analysis” (J Med Chem, 2000).
pIC50: −log10 of the molar value.

Columns and labels:
[1] = system: Human betaherpesvirus 5; assay: Concentration required to reduce viral plaque formation by Human Cytomegalovirus (HCMV) (strain AD-169) in MRC-5 cells; type: functional, organism-based; conditions: Human betaherpesvirus 5, MRC5
[2] = system: MRC5; assay: Concentration required to reduce MRC-5 cell growth by 50%; type: functional; conditions: Homo sapiens
In short: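 MRC-5 fibroblasts seeded at 5 × 10³ cells/well, left to proliferate 24 h, then exposed to different concentrations of test compound (duplicate). After 3 days at 37 °C in 5% CO₂, cell number counted with a Coulter counter.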

Structure (SMILES): O=C1c2ccccc2N(Cc2ccccc2)S(=O)(=O)N1Cc1ccc(Cl)cc1
- pIC50 [1]: 5.22
- CC50 [2]: > 60 µM

Structure (SMILES): O=C1c2ccccc2N(Cc2ccc(Cl)cc2)S(=O)(=O)N1Cc1ccc(Cl)cc1
- pIC50 [1]: 5.48
- CC50 [2]: > 56 µM

Structure (SMILES): O=S1(=O)N=C(OCc2ccc(Cl)c(Cl)c2)c2ccccc2N1Cc1ccc(Cl)c(Cl)c1
- pIC50 [1]: 4.32
- CC50 [2]: > 48 µM

Structure (SMILES): O=C1c2ccccc2N(Cc2ccc([N+](=O)[O-])cc2)S(=O)(=O)N1Cc1ccccc1
- pIC50 [1]: 5.10
- CC50 [2]: > 59 µM

Structure (SMILES): O=S1(=O)N=C(OCc2ccc(-c3ccccc3)cc2)c2ccccc2N1Cc1ccc(-c2ccccc2)cc1
- pIC50 [1]: 4.33
- CC50 [2]: > 47 µM

Structure (SMILES): O=[N+]([O-])c1ccc(COC2=NS(=O)(=O)N(Cc3ccc([N+](=O)[O-])cc3)c3ccccc32)cc1
- pIC50 [1]: 4.28
- CC50 [2]: > 53 µM

Structure (SMILES): O=C1c2ccccc2N(Cc2cccc(Cl)c2)S(=O)(=O)N1Cc1ccccc1
- pIC50 [1]: 5.44
- CC50 [2]: > 60 µM

Structure (SMILES): O=S1(=O)N=C(OCc2ccccc2)c2ccccc2N1Cc1ccccc1
- pIC50 [1]: 5.10
- CC50 [2]: > 66 µM

Structure (SMILES): O=C1c2ccccc2N(Cc2ccccc2Cl)S(=O)(=O)N1Cc1ccccc1
- pIC50 [1]: 5.32
- CC50 [2]: > 60 µM

Structure (SMILES): O=C1c2ccccc2N(CC2CCCCC2)S(=O)(=O)N1Cc1ccccc1
- pIC50 [1]: 4.81
- CC50 [2]: > 65 µM

Structure (SMILES): O=C1c2ccccc2N(Cc2ccc(Cl)cc2)S(=O)(=O)N1Cc1ccccc1
- pIC50 [1]: 5.44
- CC50 [2]: > 60 µM

Structure (SMILES): O=C1c2ccccc2N(CCCc2ccccc2)S(=O)(=O)N1Cc1ccccc1
- pIC50 [1]: 4.74
- CC50 [2]: > 57 µM

Structure (SMILES): Cc1ccc(CN2c3ccccc3C(=O)N(Cc3ccccc3)S2(=O)=O)cc1
- pIC50 [1]: 5.60
- CC50 [2]: > 63 µM

Structure (SMILES): O=C1c2ccccc2N(Cc2ccc(-c3ccccc3)cc2)S(=O)(=O)N1Cc1ccc(-c2ccccc2)cc1
- pIC50 [1]: 4.33
- CC50 [2]: > 47 µM

Structure (SMILES): O=C1c2ccccc2N(Cc2ccccc2-c2ccccc2)S(=O)(=O)N1Cc1ccccc1
- pIC50 [1]: 4.36
- CC50 [2]: > 55 µM

Structure (SMILES): CC(C)CN1c2ccccc2C(=O)N(Cc2ccccc2)S1(=O)=O
- pIC50 [1]: 4.84
- CC50 [2]: 72 µM

Structure (SMILES): O=C1c2ccccc2N(Cc2ccc([N+](=O)[O-])cc2)S(=O)(=O)N1Cc1ccc([N+](=O)[O-])cc1
- pIC50 [1]: 4.28
- CC50 [2]: > 53 µM

Structure (SMILES): COc1ccc(CN2c3ccccc3C(=O)N(Cc3ccccc3)S2(=O)=O)cc1
- pIC50 [1]: 5.15
- CC50 [2]: > 61 µM

Structure (SMILES): O=C1c2ccccc2N(Cc2ccc(C(F)(F)F)cc2)S(=O)(=O)N1Cc1ccccc1
- pIC50 [1]: 5.48
- CC50 [2]: > 56 µM

Structure (SMILES): COc1ccc(CN2c3ccccc3C(OCc3ccccc3)=NS2(=O)=O)cc1
- pIC50 [1]: 4.21
- CC50 [2]: > 61 µM

Structure (SMILES): O=S1(=O)N=C(OCc2ccc(C(F)(F)F)cc2)c2ccccc2N1Cc1ccc(C(F)(F)F)cc1
- pIC50 [1]: 4.64
- CC50 [2]: > 48 µM

Structure (SMILES): COc1ccc(CCN2c3ccccc3C(=O)N(Cc3ccccc3)S2(=O)=O)cc1
- pIC50 [1]: 5.40
- CC50 [2]: > 59 µM

Structure (SMILES): O=C1c2ccccc2N(Cc2ccc(C(F)(F)F)cc2)S(=O)(=O)N1Cc1ccc(C(F)(F)F)cc1
- pIC50 [1]: 4.82
- CC50 [2]: > 48 µM

Structure (SMILES): O=C1c2ccccc2N(Cc2cccnc2)S(=O)(=O)N1Cc1ccccc1
- pIC50 [1]: 4.88
- CC50 [2]: 66 µM

Structure (SMILES): COc1ccc(C(=O)CN2c3ccccc3C(=O)N(Cc3ccccc3)S2(=O)=O)cc1
- pIC50 [1]: 5.49
- CC50 [2]: > 57 µM

Structure (SMILES): O=C1c2ccccc2N(Cc2ccccc2)S(=O)(=O)N1Cc1ccccc1Cl
- pIC50 [1]: 4.92
- CC50 [2]: > 60 µM

Structure (SMILES): N#Cc1ccc(CN2c3ccccc3C(OCc3ccccc3)=NS2(=O)=O)cc1
- pIC50 [1]: 4.54
- CC50 [2]: > 62 µM

Structure (SMILES): O=C1c2ccccc2N(Cc2ccc(Cl)c(Cl)c2)S(=O)(=O)N1Cc1ccccc1
- pIC50 [1]: 5.40
- CC50 [2]: > 56 µM

Structure (SMILES): O=C1c2ccccc2N(Cc2ccccc2)S(=O)(=O)N1Cc1ccccc1
- pIC50 [1]: 5.28
- CC50 [2]: > 66 µM

Structure (SMILES): N#Cc1ccc(CN2c3ccccc3C(=O)N(Cc3ccccc3)S2(=O)=O)cc1
- pIC50 [1]: 5.10
- CC50 [2]: > 62 µM

Structure (SMILES): Nc1nc2c(ncn2COC(CO)CO)c(=O)[nH]1 [GANCICLOVIR]
- pIC50 [1]: 5.23
- CC50 [2]: > 98 µM

Structure (SMILES): Cc1ccc(C(=O)CN2c3ccccc3C(=O)N(Cc3ccccc3)S2(=O)=O)cc1
- pIC50 [1]: 5.55
- CC50 [2]: > 59 µM

Structure (SMILES): O=S1(=O)N=C(OCc2ccccc2)c2ccccc2N1Cc1ccc(Cl)c(Cl)c1
- pIC50 [1]: 4.59
- CC50 [2]: > 56 µM

Structure (SMILES): O=C1c2ccccc2N(Cc2ccc(Cl)c(Cl)c2)S(=O)(=O)N1Cc1ccc(Cl)c(Cl)c1
- pIC50 [1]: 4.82
- CC50 [2]: > 48 µM

Structure (SMILES): O=C1c2ccccc2N(CCc2ccccc2)S(=O)(=O)N1Cc1ccccc1
- pIC50 [1]: 5.12
- CC50 [2]: > 64 µM

Structure (SMILES): COc1ccc(CN2C(=O)c3ccccc3N(Cc3ccc(OC)cc3)S2(=O)=O)cc1
- pIC50 [1]: 4.24
- CC50 [2]: > 57 µM

Structure (SMILES): O=C1c2ccccc2N(Cc2ccccc2Cl)S(=O)(=O)N1Cc1ccccc1Cl
- pIC50 [1]: 4.48
- CC50 [2]: > 56 µM

Structure (SMILES): O=C1c2ccccc2N(Cc2cccc3ccccc23)S(=O)(=O)N1Cc1ccccc1
- pIC50 [1]: 4.94
- CC50 [2]: > 58 µM

Structure (SMILES): C#CCCN1c2ccccc2C(=O)N(Cc2ccccc2)S1(=O)=O
- pIC50 [1]: 4.12
- CC50 [2]: 77 µM

Structure (SMILES): Cc1ccc(CN2c3ccccc3C(OCc3ccccc3)=NS2(=O)=O)cc1
- pIC50 [1]: 5.00
- CC50 [2]: > 63 µM

Structure (SMILES): O=C(CN1c2ccccc2C(=O)N(Cc2ccccc2)S1(=O)=O)c1ccccc1
- pIC50 [1]: 4.61
- CC50 [2]: > 61 µM
